Reference: ChEMBL document CHEMBL2346548, “Design, synthesis, and structure-activity relationship studies of tryptanthrins as antitubercular agents” (J Nat Prod, 2013)
Converted amounts (≈) assume the structure as drawn.

Columns and labels:
Vero = assay: Cytotoxicity against african green monkey Vero cells; type: cell-based, Chlorocebus sabaeus; settings: Chlorocebus sabaeus, Vero; read-out: IC50
[1] = test system: Mycobacterium tuberculosis; assay: Antitubercular activity against Mycobacterium tuberculosis H37Rv incubated at 37 degC for 7 days by microplate alamar blue assay; type: functional; settings: for MIC: Mycobacterium tuberculosis, H37Rv, 168 h
In short: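 Mtb H37Rv was grown in 7H9 broth with glycerol, Casitone, 10% OADC and 0.05% Tween 80 to OD600 0.4. Compounds were 2-fold serially diluted from DMSO stocks in 7H9, and wells were inoculated at 2 × 10⁵ CFU/mL. After 7 days at 37 °C, Alamar Blue was added and read after a further 24 h. MIC was the lowest concentration preventing the blue-to-pink change.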

[2] = test system: Mycobacterium tuberculosis; assay: Antitubercular activity against non-replicating Mycobacterium tuberculosis H37Rv incubated for 10 days by LORA method; type: functional; settings: 240 h
In short: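 H37Rv carrying pFCA-luxAB was adapted to low oxygen by gradual self-depletion in a sealed, slowly stirred flask. It was then exposed to compounds for 10 days under anaerobic conditions. Cultures recovered for 28 h in ambient oxygen before n-decanal substrate was added and luminescence read. MIC was the lowest concentration giving a 90% reduction in luminescence versus untreated controls.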

[3] = test system: Mycobacterium tuberculosis; assay: Antitubercular activity against Mycobacterium tuberculosis H37Rv incubated at 37 degC for 14 days in presence of 40% human serum by microplate alamar blue assay; type: functional; settings: 336 h
In short: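 This is the MABA run in 7H9 broth containing 40% human serum. Compounds were 2-fold serially diluted, and wells were inoculated with H37Rv at 2 × 10⁵ CFU/mL. Incubation was at 37 °C for 14 days, then Alamar Blue was added. MIC was the lowest concentration preventing the blue-to-pink colour change.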

[4] = Solubility in simulated gastric fluid at pH 1.5 by HPLC method; type: physicochemical
In short: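 Compound at 200 μM final in 2% DMSO in simulated gastric fluid, shaken 24 h at room temperature; HPLC-photodiode array detection at 230 nm; duplicate means.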

[5] = Solubility in simulated intestinal fluid at pH 7.6 by HPLC method; type: physicochemical
In short: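 Simulated intestinal fluid medium; each analogue 200 μM final in 2% DMSO, shaken 24 h at room temperature, then HPLC with photodiode array read at 230 nm; duplicate, means given.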

[6] = Efflux ratio in human Caco2 cells incubated for 1 hr at 37 degC by HPLC-MS/MS method; type: ADME, cell-based; settings: Caco-2
[7] = Permeability across basolateral to apical side in human Caco2 cells incubated for 1 hr at 37 degC by HPLC-MS/MS method; type: ADME, cell-based; settings: Caco-2
[8] = Metabolic stability in human liver microsomes assessed as parent compound remaining at 1 uM incubated for 1 hr by HPLC-MS/MS method; type: ADME, Microsome; settings: read-out: Stability
In short: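 Pooled mixed-gender human liver microsomes (0.3 mg/mL protein), 1 μM compound with NADP-regenerating system in phosphate buffer pH 7.4, 1 h at 37 °C; parent measured at start and end by HPLC-MS/MS; duplicate means.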

[9] = Permeability across apical to basolateral side in human Caco2 cells incubated for 1 hr at 37 degC by HPLC-MS/MS method; type: ADME, cell-based; settings: Caco-2
In short: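 TC7 (Caco-2 subclone) monolayer; 10 μM compound in 1% DMSO in HBSS-MES pH 6.5 on apical donor side, basolateral receiver pH 7.4; shaken 1 h at 37 °C; receiver sampled, HPLC-MS/MS; duplicate means.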

[10] = Aqueous solubility in PBS buffer at pH 7.4 by HPLC method; type: physicochemical
In short: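 Compound at 200 μM final in 2% DMSO in PBS pH 7.4, shaken 24 h at room temperature; quantified by HPLC with photodiode array detection at 230 nm; duplicate, mean reported.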

[11] = Protein binding in human plasma at 10 uM incubated for 8 hrs at 37 degC by equilibrium dialysis method; type: ADME, cell-free; settings: read-out: PPB (converted)
In short: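 Equilibrium dialysis: 10 μM compound in 1% DMSO in human plasma vs 0.05 M phosphate buffer pH 7.5 across 12–14 K cutoff membrane, at least 8 h at 37 °C; HPLC-photodiode detection at 230 nm; duplicate means.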

[12] = Distribution coefficient, log D of the compound between n-octanol and PBS buffer at pH 7.4 incubated for 1 hr by shake flask method; type: physicochemical
In short: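 Partition between n-octanol and PBS pH 7.4 after 1 h shaking at room temperature; phases analysed by HPLC with photodiode detection; logD = log10 of organic/aqueous amount.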

CYP2C19 = CYP2C19 (Homo sapiens, UniProt P33261); assay: Inhibition of human recombinant CYP2C19 at 10 uM incubated for 60 mins at 37 degC using 3-cyano-7-ethoxycoumarin substrate; type: ADME; settings: recombinant CYP2C19, probe 3-cyano-7-ethoxycoumarin
Sequence of CYP2C19 (P33261 whole entry): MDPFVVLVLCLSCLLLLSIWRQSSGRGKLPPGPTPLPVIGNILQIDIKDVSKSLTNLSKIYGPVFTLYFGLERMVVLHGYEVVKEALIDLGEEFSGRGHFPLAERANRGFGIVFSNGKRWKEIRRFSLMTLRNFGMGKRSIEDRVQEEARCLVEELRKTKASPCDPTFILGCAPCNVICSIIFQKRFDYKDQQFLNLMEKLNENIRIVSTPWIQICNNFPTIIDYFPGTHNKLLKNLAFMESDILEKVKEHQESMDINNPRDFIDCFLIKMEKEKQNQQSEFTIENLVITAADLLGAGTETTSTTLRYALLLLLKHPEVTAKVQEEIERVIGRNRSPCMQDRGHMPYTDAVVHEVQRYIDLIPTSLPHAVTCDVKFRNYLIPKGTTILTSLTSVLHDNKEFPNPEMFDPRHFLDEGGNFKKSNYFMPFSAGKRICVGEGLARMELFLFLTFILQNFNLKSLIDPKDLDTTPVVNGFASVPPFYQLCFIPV

CYP2C9 = CYP2C9 (Homo sapiens, UniProt P11712); assay: Inhibition of human recombinant CYP2C9 at 10 uM incubated for 80 mins at 37 degC using 7-methoxy-4-trifluoromethylcoumarin substrate; type: ADME; settings: recombinant CYP2C9, probe 7-methoxy-4-trifluoromethylcoumarin
Sequence of CYP2C9 (P11712 whole entry): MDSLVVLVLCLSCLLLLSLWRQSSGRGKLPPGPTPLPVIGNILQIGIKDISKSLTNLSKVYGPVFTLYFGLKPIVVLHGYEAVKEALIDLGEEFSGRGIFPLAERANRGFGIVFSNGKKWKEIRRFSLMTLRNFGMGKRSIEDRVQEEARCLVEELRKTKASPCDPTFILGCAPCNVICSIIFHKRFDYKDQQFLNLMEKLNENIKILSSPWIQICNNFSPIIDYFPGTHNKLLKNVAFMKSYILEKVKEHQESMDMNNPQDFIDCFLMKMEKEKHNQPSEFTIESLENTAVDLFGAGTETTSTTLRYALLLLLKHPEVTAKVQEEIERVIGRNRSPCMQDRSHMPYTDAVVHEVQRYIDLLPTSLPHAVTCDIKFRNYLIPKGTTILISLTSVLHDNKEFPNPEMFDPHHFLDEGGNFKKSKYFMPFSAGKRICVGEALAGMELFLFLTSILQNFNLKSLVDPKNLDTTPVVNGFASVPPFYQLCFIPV

CYP3A4 = CYP3A4 (Homo sapiens, UniProt P08684); assay: Inhibition of human recombinant CYP3A4 at 10 uM incubated for 30 mins at 37 degC using 7-benzyloxy-4-(trifluoromethyl)coumarin substrate; type: ADME; settings: recombinant CYP3A4, probe 7-benzyloxy-4-(trifluoromethyl)coumarin
Sequence of CYP3A4 (P08684 whole entry): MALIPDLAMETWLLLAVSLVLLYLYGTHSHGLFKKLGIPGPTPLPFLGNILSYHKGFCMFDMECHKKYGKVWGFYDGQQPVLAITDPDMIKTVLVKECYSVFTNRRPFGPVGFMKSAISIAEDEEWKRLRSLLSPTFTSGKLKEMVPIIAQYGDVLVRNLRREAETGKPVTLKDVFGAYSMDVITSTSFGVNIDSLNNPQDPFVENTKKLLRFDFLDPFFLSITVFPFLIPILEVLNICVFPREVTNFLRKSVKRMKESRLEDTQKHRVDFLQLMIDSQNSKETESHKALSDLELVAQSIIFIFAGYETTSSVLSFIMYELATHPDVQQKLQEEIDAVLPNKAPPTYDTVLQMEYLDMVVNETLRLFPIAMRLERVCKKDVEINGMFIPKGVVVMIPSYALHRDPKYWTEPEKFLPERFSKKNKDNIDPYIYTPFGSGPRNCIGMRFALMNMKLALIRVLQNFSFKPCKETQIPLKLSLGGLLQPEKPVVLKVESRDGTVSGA

[13] = Half life in female rat at 56 mg/kg, po; type: ADME, organism-based; design: dose 56 mg/kg, route oral; settings: in vivo
[14] = Half life in male rat at 56 mg/kg, po; type: ADME, organism-based; design: dose 56 mg/kg, route oral; settings: in vivo
[15] = PBS buffer, read-out: solubility

Row | SMILES | IC50 (Vero) | MIC [1] | MIC90 [2] | MIC [3] | solubility [4] | solubility [5] | efflux ratio at 1 h [6] | Papp B→A at 1 h [7] | remaining at 1 h, 1 µM [8] | Papp A→B at 1 h [9] | solubility [10, 15] | MBC90 [1] | fraction unbound at 8 h, 10 µM [11] | logD at 1 h [12] | inhibition at 1 h, 10 µM (CYP2C19) | inhibition at 80 min, 10 µM (CYP2C9) | inhibition at 0.5 h, 10 µM (CYP3A4) | half-life [13] | half-life [14] | solubility ([10]; buffer)
1 | O=C1c2cc(C(=O)N3CCOCC3)ccc2-n2c1nc1ccccc1c2=O | > 10 µg/mL | 8 µg/mL (≈ 22.1 µM) | > 10 µg/mL | 32 µg/mL |  |  |  |  |  |  |  |  |  |  |  |  |  |  |  | 
2 | O=C1c2cc(OC(F)(F)F)ccc2-n2c1nc1ccccc1c2=O | > 50 µg/mL | 0.125 µg/mL (≈ 0.376 µM) | > 50 µg/mL | 0.5 µg/mL | 1.5 µM (≈ 0.498 µg/mL) | 31.3 µM (≈ 10.4 µg/mL) | > 1 | 5.8 ×10⁻⁶ cm/s | 59% | 22 ×10⁻⁶ cm/s | 1 µM (≈ 0.332 µg/mL) |  |  |  |  |  |  |  |  | 
3 | O=C1c2cc(Cl)ccc2-n2c1nc1ccc(F)cc1c2=O | 23.5 µg/mL (≈ 78.2 µM) | 0.156 µg/mL (≈ 0.519 µM) | > 50 µg/mL | 0.312 µg/mL |  | 29.8 µM (≈ 8.96 µg/mL) |  | 2.1 ×10⁻⁶ cm/s | 63% | 2.2 ×10⁻⁶ cm/s |  |  |  |  |  |  |  |  |  | 
4 | O=C1c2cc(Cl)ccc2-n2c1nc1cc(F)ccc1c2=O | > 50 µg/mL | 0.5 µg/mL (≈ 1.66 µM) | > 50 µg/mL | 0.5 µg/mL | 2.5 µM (≈ 0.752 µg/mL) | 10.3 µM (≈ 3.1 µg/mL) | > 1 | 12.7 ×10⁻⁶ cm/s | 91% | 28.5 ×10⁻⁶ cm/s | 1.1 µM (≈ 0.331 µg/mL) | 0.25 µg/mL (≈ 0.831 µM) |  |  |  |  |  |  |  | 
5 | CCOC(=O)c1ccc2c(c1)C(=O)c1nc3ccccc3c(=O)n1-2 | > 16 µg/mL | 0.5 µg/mL (≈ 1.56 µM) |  | 1 µg/mL | 1.5 µM (≈ 0.48 µg/mL) | 11.1 µM (≈ 3.56 µg/mL) |  | 0.8 ×10⁻⁶ cm/s | 0% | 4.2 ×10⁻⁶ cm/s | 3.8 µM (≈ 1.22 µg/mL) |  | 0.016 | 2.94 | 10% | 38% | 5% |  |  | 
6 | O=C1c2cc(OC(F)(F)F)ccc2-n2c1nc1ncccc1c2=O | 7.6 µg/mL (≈ 22.8 µM) | 0.25 µg/mL (≈ 0.75 µM) | 2.5 µg/mL (≈ 7.5 µM) | 0.5 µg/mL |  |  |  |  |  |  |  |  |  |  |  |  |  |  |  | 
7 | O=C1C2=Nc3ccncc3CN2c2ccc(OC(F)(F)F)cc21 | 5.2 µg/mL (≈ 16.3 µM) | 2 µg/mL (≈ 6.26 µM) | 9 µg/mL (≈ 28.2 µM) |  |  |  |  |  |  |  |  |  |  |  |  |  |  |  |  | 
8 | O=C1c2cc(Cl)ccc2-n2c1nc1ccccc1c2=O | > 50 µg/mL | 0.125 µg/mL (≈ 0.442 µM) | > 50 µg/mL | 0.25 µg/mL | 26.8 µM (≈ 7.58 µg/mL) | 16.7 µM (≈ 4.72 µg/mL) |  |  |  |  | 3.3 µM (≈ 0.933 µg/mL) | 0.125 µg/mL (≈ 0.442 µM) |  | 2.76 | 13% | 38% | 10% |  |  | 
9 | O=C1c2cc([N+](=O)[O-])ccc2-n2c1nc1ccccc1c2=O | 28 µg/mL (≈ 95.5 µM) | 0.032 µg/mL (≈ 0.109 µM) | 2.4 µg/mL (≈ 8.18 µM) | 0.5 µg/mL | 5.1 µM (≈ 1.5 µg/mL) | 152 µM (≈ 44.5 µg/mL) |  |  | 33% |  | 64.3 µM (≈ 18.9 µg/mL) | 0.25 µg/mL (≈ 0.853 µM) | 0.031 |  |  |  |  |  |  | 
10 | O=C1c2cc(Br)ccc2-n2c1nc1ccccc1c2=O | 35 µg/mL (≈ 107 µM) | 0.125 µg/mL (≈ 0.382 µM) | > 50 µg/mL | 0.5 µg/mL | 2.3 µM (≈ 0.752 µg/mL) | 92.9 µM (≈ 30.4 µg/mL) | > 1 | 7.6 ×10⁻⁶ cm/s | 59% | 23.8 ×10⁻⁶ cm/s | 2.6 µM (≈ 0.851 µg/mL) |  |  |  |  |  |  |  |  | 
11 | O=C1c2ccccc2-n2c1nc1ccc(Br)cc1c2=O | > 50 µg/mL | 0.25 µg/mL (≈ 0.764 µM) | > 50 µg/mL | 0.5 µg/mL |  | 49.4 µM (≈ 16.2 µg/mL) |  |  |  |  |  | 0.5 µg/mL (≈ 1.53 µM) |  | 1.69 | 10% | 20% | 10% |  |  | 
12 | O=C1c2ccccc2-n2c1nc1ccccc1c2=O [TRYPTANTHRIN] | > 8 µg/mL | 1 µg/mL (≈ 4.03 µM) |  | 1 µg/mL | 11.7 µM (≈ 2.9 µg/mL) | 12.9 µM (≈ 3.2 µg/mL) | > 1 | 22.5 ×10⁻⁶ cm/s | 15% | 60.1 ×10⁻⁶ cm/s |  | 1 µg/mL (≈ 4.03 µM) | 0.041 | 2.29 | 9% | 25% | 12% | 4.35 h | 5.6 h | 5.4 µM (≈ 1.34 µg/mL)
